The entries come from a sample that favours hits as a whole.
RORA inh = blocks the human nuclear receptor RORA; P35398; CHO-K1 Gal4-RORA LBD luciferase reporter, luminescence; inhibition, % at 10 µM; 65,000 tested, 0.43% active; AID 561;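 active = inhibition above the mean of all tested compounds plus 3 SD, cut at about 52% in these data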;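 also: 0% = RORA-transfected cells with DMSO and 100% = mock-transfected cells lacking RORA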
Target sequence (P35398 whole entry, looked up, the tested form may be a part): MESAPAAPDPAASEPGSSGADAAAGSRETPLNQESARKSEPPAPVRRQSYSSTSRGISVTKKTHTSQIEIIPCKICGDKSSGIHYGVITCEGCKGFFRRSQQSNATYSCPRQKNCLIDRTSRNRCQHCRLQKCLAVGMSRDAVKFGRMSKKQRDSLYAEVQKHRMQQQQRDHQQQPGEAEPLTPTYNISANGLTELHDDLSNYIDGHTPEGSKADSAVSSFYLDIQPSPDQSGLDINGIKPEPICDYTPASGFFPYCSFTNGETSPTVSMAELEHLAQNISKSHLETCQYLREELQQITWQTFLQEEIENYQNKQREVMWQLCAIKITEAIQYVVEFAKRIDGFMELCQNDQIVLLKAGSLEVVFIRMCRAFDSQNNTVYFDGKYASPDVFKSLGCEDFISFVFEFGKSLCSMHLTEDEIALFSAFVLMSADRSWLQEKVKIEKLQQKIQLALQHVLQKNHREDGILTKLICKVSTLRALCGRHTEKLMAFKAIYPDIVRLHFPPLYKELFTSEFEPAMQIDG
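Test system: CHO-K1 cells with Gal4-hRORA LBD fusion and pG5-luc reporter / Compound: single concentration per compound, 10 µM final / Schedule: 20 h compound treatment, 37 °C / Signal: luminescence from basal luciferase reporter expression / Read-out: % inhibition / Control set: mock-transfected cells as 100%, +RORA DMSO cells as 0% / Replicates: tested once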
* hit, by the source's call.

Results for CCOC(=O)C1CCN(S(=O)(=O)C(F)(F)c2nc3ccccc3s2)CC1 ?
RORA inh: -71.0

Results for O=C(NCc1ccco1)c1cnn2c(C(F)(F)F)cc(-c3cccs3)nc12 ?
RORA inh: 2.3

Results for O=C(CCCCn1c(=O)[nH]c2ccccc2c1=O)N1CCN(c2ncccn2)CC1 ?
RORA inh: 14.8

What do the screens show for `CC(C)C1N(S(=O)(=O)c2ccccc2)CCN1S(=O)(=O)c1ccccc1`?
RORA inh: -14.1

What do the screens show for `C=CCn1c(C#N)c(N)sc1=N`?
RORA inh: 6.2

How did O=C(Nc1ccc2c(c1)OCO2)c1cc(C2CC2)on1 do in these assays?
RORA inh: -59.7

Results for O=C(CSc1nccc2ccccc12)N1CCN(Cc2ccc3c(c2)OCO3)CC1 ?
RORA inh: 4.1

What do the screens show for `COc1ccc(-n2c(C)nc3c(cnn3-c3ccc(C)c(C)c3)c2=O)cc1`?
RORA inh: -64.9

Results for Cc1oc(-c2ccc3c(c2)OCCO3)cc1C(=O)O ?
RORA inh: 74.9*

What do the screens show for `COc1cccc2sc(Nc3nc(-c4ccccn4)cs3)nc12`?
RORA inh: 68.7*

What do the screens show for `CCOc1ccc(NC(=O)c2ccccc2OC)cc1`?
RORA inh: -49.0

Results for COC(=O)c1c(-c2cccs2)csc1NC(=O)c1cccnc1 ?
RORA inh: 4.1

What do the screens show for `O=C(NCCN1CCOCC1)C1CC(=O)N(c2ccc(F)c(Cl)c2)C1` (stereo not drawn)?
RORA inh: -7.1

What do the screens show for `CC1CCCN(c2ncnc3c2cnn3-c2ccccc2)C1` (stereo not drawn)?
RORA inh: 56.6*

Results for c1ccc(-n2ncc3c(N4CCCCC4)ncnc32)cc1 ?
RORA inh: 62.0*

How did CCOc1ccc(CCNC(=O)C(O)c2ccccc2)cc1 (stereo not drawn) do in these assays?
RORA inh: 3.2

Results for CCN(CCCNC(=O)C1CCN(S(=O)(=O)N2CCOCC2)CC1)c1cccc(C)c1 ?
RORA inh: -38.7

Results for CCn1cc(C(=O)Nc2cc3c(cc2NC(C)=O)OCCO3)c(=O)c2ccc(C)nc21 ?
RORA inh: 3.3

What do the screens show for `O=C(CSc1nnc(-c2cccnc2)o1)OC1CCCCC1`?
RORA inh: -1.7

What do the screens show for `CC(C)(C)n1ncc2c(=O)n(CC(=O)NCc3ccccc3)cnc21`?
RORA inh: -55.8

How did O=C(CSc1nnc(-c2cccs2)n1-c1ccccc1)Nc1ccccc1 do in these assays?
RORA inh: 6.7

How did COc1ccccc1CCC(=O)Nc1nc2ccccc2[nH]1 do in these assays?
RORA inh: -18.7

Results for Cc1nc2ccc(S(=O)(=O)NCC(=O)N3CCc4ccccc4C3)cc2s1 ?
RORA inh: -16.3

How did N#CNC1=NCN(Cc2ccccc2)CN1 do in these assays?
RORA inh: 8.5

How did O=C(CSc1nc2ccccc2[nH]1)N1CCCCC1 do in these assays?
RORA inh: -52.1

How did CN=c1scc(C)n1/N=C/c1ccc(O)cc1O do in these assays?
RORA inh: 63.3*

How did Cn1c(=O)c2c(nc(N3CCCCC3)n2CCSc2nc3ccccc3s2)n(C)c1=O do in these assays?
RORA inh: 0.4

Results for Cc1nnc2n(Cc3ccccc3)c(=O)c3c4c(sc3n12)COC(C(C)C)C4 (stereo not drawn) ?
RORA inh: 0.4

Results for OCCNc1nc(OCC(F)(F)F)nc(N2CCN(C34CC5CC(CC(C5)C3)C4)CC2)n1 ?
RORA inh: 21.3

Results for CCOc1ccc2oc(-c3ccccc3)c(C(=O)O)c2c1 ?
RORA inh: -3.8

Results for COc1ccc(OC)c2sc(NC(=O)c3ccc(S(=O)(=O)N(C)C)cc3)nc12 ?
RORA inh: -15.0

What do the screens show for `COc1ccc(NC(=O)CSc2nnc(Cn3c(=O)sc4ccccc43)n2C)c(OC)c1`?
RORA inh: -13.5

How did Cc1csc(SCC(=O)c2cc(C)n(Cc3cccs3)c2C)n1 do in these assays?
RORA inh: 77.1*

What do the screens show for `Cc1ccc(Nc2cc(C)nn2-c2nc(C)cc(=O)[nH]2)cc1`?
RORA inh: 87.9*

Results for Clc1ccc(-n2ncc3c(N4CCCCCC4)ncnc32)cc1 ?
RORA inh: 68.3*

How did COc1cccc2c(=O)n(CC(=O)N3CCN(c4ccccc4)CC3)ccc12 do in these assays?
RORA inh: -16.0

How did Cc1cccc(NC(=O)c2cnc3n(c2=O)CCS3)c1 do in these assays?
RORA inh: -75.8

What do the screens show for `COC(=O)c1cc(COc2ccc3oc(C)c(C(=O)OC)c3c2)c(C)o1`?
RORA inh: 5.6

Results for CC(C)NCC(O)Cn1c2c(c3ccccc31)CCc1c-2cnn1-c1ccccc1 (stereo not drawn) ?
RORA inh: 68.5*

What do the screens show for `CCOc1ccc(OCc2ccc(C(=O)OCc3ccccn3)o2)cc1`?
RORA inh: 57.9*

How did CCOC(=O)c1oc2ccccc2c1NC(=O)c1cc(OC)cc(OC)c1 do in these assays?
RORA inh: 24.7

What do the screens show for `Cn1nnc(NC(=O)c2cccc(OCc3ccccc3)c2)n1`?
RORA inh: -54.2

How did Cn1c(OCc2cccnc2)nc2c1c(=O)n(Cc1ccc(Br)cc1)c(=O)n2C do in these assays?
RORA inh: -2.3

How did O=C(O)c1ccc(COc2ccc(CO)cc2Cl)cc1 do in these assays?
RORA inh: -4.9

Assay outcomes from PubChem BioAssay.
